Sampled rows, rich in hits. Any-hit rate of the full collection: about 3.6%.
FGF22 binding-1 = binders of recombinant human FGF22 by thermal shift; Q9HCT0; hit rate 1.5% among 340,000; activity (Tm shift, normalised), % at 9.99 µM; SYPRO orange fluorescence; percent of sucrose octasulfate shift, DMSO zero;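 active = mean Tm shift, scaled 0 neutral to 100 positive control, at about 1.3% or above, every replicate too, limit read from the data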
Target sequence (Q9HCT0 whole entry, looked up): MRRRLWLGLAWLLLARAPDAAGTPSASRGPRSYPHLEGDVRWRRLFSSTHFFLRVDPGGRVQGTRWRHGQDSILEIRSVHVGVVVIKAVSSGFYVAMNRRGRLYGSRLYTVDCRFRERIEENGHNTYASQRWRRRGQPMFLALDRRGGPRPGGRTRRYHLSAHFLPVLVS
ZTA DNA inh = blocks Epstein-Barr virus ZTA, an EBNA-1 counter-screen. P03206. ZTA-DNA binding, fluorescence polarization. inhibition, % at 11 µM. hit rate 0.15% among 320,000; in the data active = inhibition above about 33%
Target sequence (P03206 whole entry, looked up): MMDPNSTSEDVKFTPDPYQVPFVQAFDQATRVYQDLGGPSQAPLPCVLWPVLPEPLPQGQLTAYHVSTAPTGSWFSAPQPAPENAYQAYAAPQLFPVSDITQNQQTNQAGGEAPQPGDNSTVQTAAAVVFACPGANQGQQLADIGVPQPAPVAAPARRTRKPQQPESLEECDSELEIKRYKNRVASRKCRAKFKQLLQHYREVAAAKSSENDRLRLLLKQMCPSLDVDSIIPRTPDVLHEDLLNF
EBNA-1 inhibitor = blocks EBNA-1 binding to DNA; inhibition, % at 14.8 µM; hit rate 0.34% among 300,000; AID 1950; EBNA-1 DNA binding, fluorescence polarization; in the data active = inhibition above about 28%
NR3A LBD binder = NR3A (human) ligand-binding domain modulation; NR3A LBD differential scanning fluorimetry, Tm shift; 0% = protein alone, 100% = glycine-bound protein; Tm shift relative to glycine control, % at 25 µM; hit rate 2.5% among 340,000; AID 1259313;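 active = melting temperature shift of at least 10% of the positive control shift, at one fixed dose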
NS3 helicase inh = HCV NS3 helicase inhibition. NS3 helicase DNA unwinding, Cy5 molecular beacon fluorescence. inhibition, % at 10.9 µM. AID 1800. hit rate 0.56% among 290,000;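 active = inhibition above the mean of all tested compounds plus 3 SD, set per campaign, cut at about 35% in these data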;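 note: 0% = DMSO wells and 100% = thioflavine S control wells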
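Test system: hepatitis C virus NS3 helicase domain fragment enzyme. Also added: annealed dual-labelled DNA beacon duplex, ATP-started. Timing: 60 min unwinding reaction at 25 °C after ATP addition. Technique: Cy5 fluorescence. Measure: % inhibition of unwinding.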
FID counter = fluorescent intercalator displacement, NS3 helicase counter-screen. DNA fluorescent intercalator displacement, fluorescence. hit rate 0.17% among 290,000. inhibition, % at 7.9 µM; in the data active = inhibition above about 37%;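 note: 0% = vehicle and 100% = reference compound; higher means more ethidium bromide displaced from hairpin DNA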
FGF22 binding-2 = FGF22 (human) binding in thermal shift | shares compounds with FGF22 binding-1 | recombinant FGF22 thermal shift, SYPRO orange fluorescence | thermal shift activity, °C (ΔTm) at 38 µM | hit rate 2% among 1,000;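 active = fitted rise in melting shift crosses a set limit at or below the top valid dose tested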
SYPRO no-protein = counter-screen for FGF22 binders: compound-only thermal shift, no protein; shares compounds with FGF22 binding-1; compound-only SYPRO orange thermal shift counter-screen; AC50, µM (titrated, usually from 38 µM); hit rate 2% among 1,000;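 active = rising signal whose fitted curve reaches the 0.54 level within the top valid dose, showing a melting point, actives reach about 13 µM in these data; inactive = the rest, including activity in the opposite direction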; note: value is where the raw curve crosses a fixed level and not half-maximal
Active calls of the source: *; [ ] = another dose, or the depositor's remark.

Screening O=C(O)c1cc2cccc(S(=O)(=O)N3CCCCC3)c2cc1O returned FGF22 binding-1 1.7*, ZTA DNA inh 22.1, EBNA-1 inhibitor 5.7, NR3A LBD binder -0.4, NS3 helicase inh 12.3, FID counter -20.5, FGF22 binding-2 0.087 and SYPRO no-protein inactive.
`CCCN(CCC)CC(C)(C)NS(=O)(=O)c1ccc(Cl)cc1` gave FGF22 binding-1 1.4*, ZTA DNA inh -1.9, EBNA-1 inhibitor -11.0, NR3A LBD binder 1.2, NS3 helicase inh 4.6, FID counter 12.5, FGF22 binding-2 -0.022 and SYPRO no-protein inactive.
C[C@H]1CN([C@@H](C)CO)S(=O)(=O)c2ccc(-c3ccncc3)cc2O[C@H]1CN(C)C(=O)Nc1ccc(C(F)(F)F)cc1 was read as FGF22 binding-1 2.0*, FGF22 binding-2 0.048 and SYPRO no-protein inactive.
Screening CO[C@H]1CC[C@@H]2CCN(C)C(=O)C[C@@H](c3ccccc3)CN(C)C(=O)c3cccc(C#N)c3OC[C@H]1O2 returned FGF22 binding-1 0.0.
Screening C[C@H]1CN([C@@H](C)CO)C(=O)Cc2cc(NC(=O)Nc3cccc4ccccc34)ccc2O[C@H]1CN(C)C(=O)Nc1ccc2c(c1)OCO2 returned FGF22 binding-1 -0.1.
Screening O=C(O/N=C1\CCCc2ccccc21)C1CC1 returned FGF22 binding-1 2.7*, ZTA DNA inh 9.4, EBNA-1 inhibitor -3.0, NR3A LBD binder -1.2, NS3 helicase inh 15.0, FID counter -5.5, FGF22 binding-2 0.067 and SYPRO no-protein inactive.
O=C(NCC[C@H]1CC[C@@H](NC(=O)C2CC2)[C@@H](CO)O1)Nc1ccc(Cl)cc1 was read as FGF22 binding-1 -0.1.
`C[C@@H]1CN([C@H](C)CO)C(=O)c2cc(NC(=O)Nc3ccccc3)ccc2O[C@@H](C)CCCCO[C@@H]1CN(C)C` gave FGF22 binding-1 -0.5.
`COc1cccc(NC(=O)CN(C)C(=O)c2ccc(N3CCCCC3)c([N+](=O)[O-])c2)c1` gave FGF22 binding-1 2.1*, ZTA DNA inh 2.8, NR3A LBD binder 0.3, FGF22 binding-2 0.304 and SYPRO no-protein inactive.
Screening COc1ccccc1CNC(=O)C[C@H]1CC[C@H]2[C@H](COc3ccc(NC(=O)Nc4ccc(F)c(F)c4)cc3C(=O)N2C)O1 returned FGF22 binding-1 0.1.
Screening COc1ccc(CN(C(=O)c2snc(C(N)=O)c2N)C(C(=O)NC2CCCC2)c2ccc(OC)cc2)cc1 (configuration not stated) returned FGF22 binding-1 -0.4, ZTA DNA inh -5.2, EBNA-1 inhibitor -3.9, NR3A LBD binder -1.2, NS3 helicase inh -10.7 and FID counter -43.5.
CC(C)C#Cc1ccc([C@H]2[C@H](CO)N3C(=O)CN(C(=O)C4CCCCC4)C[C@@H]23)cc1 was read as FGF22 binding-1 1.6*, FGF22 binding-2 0.472 and SYPRO no-protein inactive.
Screening Cc1cccc(C(=O)NNC(=O)c2ccc(NS(=O)(=O)c3cccs3)cc2)c1C returned FGF22 binding-1 1.9*, ZTA DNA inh -14.6, NR3A LBD binder 1.1, FGF22 binding-2 -0.09 and SYPRO no-protein inactive.
Screening C[C@H](CO)N1C[C@H](C)[C@H](CN(C)CC2CCCCC2)Oc2c(NC(=O)Nc3ccc4c(c3)OCO4)cccc2C1=O returned FGF22 binding-1 1.4*, FGF22 binding-2 0.108 and SYPRO no-protein inactive.
Screening C[C@@H]1CN([C@H](C)CO)C(=O)Cc2cc(NC(=O)Nc3ccc(C(F)(F)F)cc3)ccc2O[C@@H]1CN(C)C(=O)Nc1ccc(F)cc1 returned FGF22 binding-1 -0.4.
For CC(C)(C)C1CCc2onc(C(=O)Nc3cccnc3)c2C1 (configuration not stated) the results were FGF22 binding-1 -0.1, ZTA DNA inh 2.2, EBNA-1 inhibitor 4.4, NR3A LBD binder -3.1, NS3 helicase inh -4.3 and FID counter -21.4.
C/C=C/c1ccc2c(c1)O[C@@H](CN(C)Cc1ccncc1)[C@@H](C)CN([C@@H](C)CO)S2(=O)=O was read as FGF22 binding-1 1.6*, FGF22 binding-2 0.188[42 µM] and SYPRO no-protein inactive.
`O=C(Cc1c[nH]c2ccccc12)N1CCN(S(=O)(=O)c2cccc(Cl)c2Cl)CC1` gave FGF22 binding-1 2.9*, ZTA DNA inh 12.0, NR3A LBD binder -4.3, FGF22 binding-2 -0.222 and SYPRO no-protein inactive.
For Cc1ccc(NC(=O)Nc2cccs2)nc1 the results were ZTA DNA inh 16.6, EBNA-1 inhibitor 10.4, NR3A LBD binder -1.6, NS3 helicase inh -7.7 and FID counter -5.0.
Screening CCC(=O)Nc1ccc2c(c1)OC[C@H](C)N(C(=O)CC1CC1)C[C@@H](C)[C@@H](OC)CN(C)C2=O returned FGF22 binding-1 -0.2.
COc1ccc(N/N=C(/C(N)=O)C2=NC(C)(C)Cc3ccccc32)cc1 was read as FGF22 binding-1 -0.4, ZTA DNA inh 7.6, EBNA-1 inhibitor 12.8, NR3A LBD binder 0.3, NS3 helicase inh -1.2 and FID counter -11.7.
Cc1nc(Oc2ccccc2)c2ccsc2n1 was read as FGF22 binding-1 1.4*, ZTA DNA inh -8.5, EBNA-1 inhibitor 0.1, NR3A LBD binder -2.7, NS3 helicase inh 10.2, FID counter -1.4, FGF22 binding-2 -0.015 and SYPRO no-protein inactive.
For Cc1noc(C)c1NC(=O)Nc1ccc2c(c1)C(=O)N([C@@H](C)CO)C[C@@H](C)[C@H](CN(C)S(=O)(=O)c1cn(C)cn1)OCCCC[C@@H](C)O2 the results were FGF22 binding-1 -0.1.
CCC(C)[C@H](NC(=O)N1CCn2c1nc1ccccc12)C(=O)NCCc1ccccc1 (some centres not stated) was read as FGF22 binding-1 14.2*, ZTA DNA inh -15.3, EBNA-1 inhibitor 4.2, NR3A LBD binder 1.3, NS3 helicase inh 0.3, FID counter -38.7, FGF22 binding-2 0.016 and SYPRO no-protein inactive.
`Cc1ccccc1-n1ncc2c1CC(C)(C)CC2NC(=O)C1CCC1` (configuration not stated) gave FGF22 binding-1 1.4*, ZTA DNA inh -11.0, EBNA-1 inhibitor 0.4, NR3A LBD binder -2.8, NS3 helicase inh -0.1, FID counter -36.6, FGF22 binding-2 0.088 and SYPRO no-protein inactive.
`O=C(NCC[C@H]1CC[C@H](NC(=O)C2CCOCC2)[C@@H](CO)O1)Nc1ccc(Cl)cc1` gave FGF22 binding-1 1.5*, FGF22 binding-2 -0.047 and SYPRO no-protein inactive.
`COc1ccc(CCNS(=O)(=O)CCNC(=O)c2ccc3c(c2)OCO3)cc1` gave FGF22 binding-1 11.3*, ZTA DNA inh 0.1, EBNA-1 inhibitor 5.9, NR3A LBD binder 2.2, FGF22 binding-2 0.08 and SYPRO no-protein inactive.

Assay outcomes: PubChem, several laboratories
